Reference: publication PMC2630402 (Journal of medicinal chemistry, 2008)
Like-named read-outs stand apart in the source and are kept apart here.

Tests used:
[1] = test system: αvβ6-positive (DX3puroβ6) tumor; assay: Biodistribution in mice bearing paired αvβ6-positive; assay type: in vivo, male athymic nude mice; settings: for uptake in the αvβ6-positive tumor: DX3puroβ6 xenograft, 1 hour after injection; for uptake in the αvβ6-positive tumor / level of activity in the urine: n = 3/tracer; for level of activity in the urine: male athymic nude mice
Summary of the method: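 Test compounds were 18F-labeled αvβ6-targeting peptides carrying different prosthetic groups. Radioactivity in healthy tissues and in both tumors was measured 1 h after injection and expressed as % ID/g, the percent of injected radioactive dose per gram of tissue. There were 3 mice per tracer.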

[2] = test system: αvβ6-positive (DX3puroβ6) tumor; settings: DX3puroβ6 xenograft, 1 hour after injection, n = 3/tracer; data for 1 taken from ref 8; cited from earlier work

Row | Substance | uptake in the αvβ6-positive tumor [1] [% ID/g] | levels of radioactivity in the kidneys and the liver ([1]; biodistribution, 1 h p.i., compared with 1 and 2) | level of activity in the urine ([1]; biodistribution, 1 h p.i.) [% ID/g] | uptake in the αvβ6-positive tumor [2] [% ID/g]
1 | [^18F]FC5-A20FDMV2 [compound 3] | 1.01±0.09 | moderately increased | 501 ± 332 | –
2 | [^18F]FBA-A20FDMV2 [compound 1] | – | – | – | 0.66 ± 0.09
3 | [^18F]FPA-A20FDMV2 [compound 2] | 1.18 ± 0.28 | – | 311 ± 133 | –
